Results published in ChEMBL document CHEMBL1138835, “Inhibitors of multiple mutants of Plasmodium falciparum dihydrofolate reductase and their antimalarial activities” (J Med Chem, 2004).

Columns and labels:
KB [1] = test: Relative antiplasmodial activity to cytotoxicity in Plasmodium falciparum TM4/8.2 infected KB cells; assay type: functional
BC [2] = test: Relative antiplasmodial activity to cytotoxicity in Plasmodium falciparum TM4/8.2 infected BC cells; assay type: functional
Vero [3] = test: In vitro cytotoxicity against Plasmodium falciparum infected vero cell line.; assay type: functional, cell-based; conditions: Chlorocebus sabaeus
In short: (§1)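 Cytotoxicity (IC50, μM) run against three mammalian lines: Vero (African green monkey kidney fibroblasts), KB (human epidermoid carcinoma) and BC (human breast cancer). Testing followed the Skehan et al. protocol.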

KB [4] = test: In vitro cytotoxicity against Plasmodium falciparum infected KB cell line; assay type: functional, cell-based; conditions: Homo sapiens; in short: as §1
[5] = test system: Bifunctional dihydrofolate reductase-thymidylate synthase (Plasmodium falciparum K1), P13922 [UNDEFINED MUTATION]; test: Ratio of binding affinity for mutant (N51I+C59R+S108N+I164L) to that of wild type dihydrofolate reductase
Chain of Bifunctional dihydrofolate reductase-thymidylate synthase (Plasmodium falciparum K1), P13922 [UNDEFINED MUTATION] (P13922 whole entry, looked up, stated change not applied): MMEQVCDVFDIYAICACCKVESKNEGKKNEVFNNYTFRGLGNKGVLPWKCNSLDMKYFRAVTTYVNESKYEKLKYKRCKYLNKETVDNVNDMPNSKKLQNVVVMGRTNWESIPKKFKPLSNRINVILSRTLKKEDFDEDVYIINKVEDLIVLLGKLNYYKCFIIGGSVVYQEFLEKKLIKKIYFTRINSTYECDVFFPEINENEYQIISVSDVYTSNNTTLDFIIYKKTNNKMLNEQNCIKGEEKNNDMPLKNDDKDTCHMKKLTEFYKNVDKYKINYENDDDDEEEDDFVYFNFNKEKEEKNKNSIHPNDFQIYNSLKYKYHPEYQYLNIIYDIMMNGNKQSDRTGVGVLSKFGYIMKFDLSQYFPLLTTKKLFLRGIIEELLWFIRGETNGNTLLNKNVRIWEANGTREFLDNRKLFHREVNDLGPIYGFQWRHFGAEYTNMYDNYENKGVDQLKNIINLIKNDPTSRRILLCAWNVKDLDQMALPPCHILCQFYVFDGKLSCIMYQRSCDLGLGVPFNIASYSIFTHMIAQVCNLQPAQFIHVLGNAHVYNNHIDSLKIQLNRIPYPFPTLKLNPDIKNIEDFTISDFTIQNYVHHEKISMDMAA
In short: (§2)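 Each ratio is Ki for the mutant PfDHFR divided by Ki for wild-type PfDHFR. The recombinant enzymes were expressed in E. coli BL21(DE3)pLysS and purified on methotrexate-Sepharose. Ki was derived assuming inhibitors compete with substrate binding.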

KB [6] = test: Relative antiplasmodial activity to cytotoxicity in Plasmodium falciparum Csl-2 infected KB cells; assay type: functional
Vero [7] = test: Relative antiplasmodial activity to cytotoxicity in Plasmodium falciparum V1/S infected Vero cells; assay type: functional
Vero [8] = test: Relative antiplasmodial activity to cytotoxicity in Plasmodium falciparum TM4/8.2 infected Vero cells; assay type: functional
BC [9] = test: Relative antiplasmodial activity to cytotoxicity in Plasmodium falciparum Csl-2 infected BC cells; assay type: functional
[10] = test system: Bifunctional dihydrofolate reductase-thymidylate synthase (Plasmodium falciparum K1), P13922 [UNDEFINED MUTATION]; test: Ratio of binding affinity for mutant (C59R+S108N+I164L) to that of wild type dihydrofolate reductase; in short: as §2
[11] = biological target: Bifunctional dihydrofolate reductase-thymidylate synthase (Plasmodium falciparum K1) (UniProt P13922); test: Ratio of binding affinity for mutant (N51I+C59R+S108N) to that of wild type dihydrofolate reductase; in short: as §2
Chain of Bifunctional dihydrofolate reductase-thymidylate synthase (Plasmodium falciparum K1) (P13922 whole entry, looked up): as the sequence (P13922 whole entry, looked up, stated change not applied) above

Vero [12] = test: Relative antiplasmodial activity to cytotoxicity in Plasmodium falciparum Csl-2 infected Vero cells; assay type: functional
KB [13] = test: Relative antiplasmodial activity to cytotoxicity in Plasmodium falciparum V1/S infected KB cells; assay type: functional
[14] = biological target: Bifunctional dihydrofolate reductase-thymidylate synthase (Plasmodium falciparum K1, UniProt P13922, C59R/I164L/S108N); test: Binding affinity towards mutant dihydrofolate reductase (C59R+S108N+I164L DHFR) of Plasmodium falciparum
Chain of Bifunctional dihydrofolate reductase-thymidylate synthase (Plasmodium falciparum K1, UniProt P13922, C59R/I164L/S108N) (P13922 whole entry, looked up, stated change not applied): as above

[15] = biological target: Bifunctional dihydrofolate reductase-thymidylate synthase (Plasmodium falciparum K1, UniProt P13922, C59R/N51I/S108N); test: Binding affinity towards mutant dihydrofolate reductase (N51I+C59R+S108N DHFR) of Plasmodium falciparum
Chain of Bifunctional dihydrofolate reductase-thymidylate synthase (Plasmodium falciparum K1, UniProt P13922, C59R/N51I/S108N) (P13922 whole entry, looked up, stated change not applied): as above

[16] = biological target: Bifunctional dihydrofolate reductase-thymidylate synthase (Plasmodium falciparum K1, UniProt P13922, C59R/I164L/N51I/S108N); test: Binding affinity towards mutant dihydrofolate reductase (N51I+C59R+S108N+I164L DHFR) of Plasmodium falciparum
Chain of Bifunctional dihydrofolate reductase-thymidylate synthase (Plasmodium falciparum K1, UniProt P13922, C59R/I164L/N51I/S108N) (P13922 whole entry, looked up, stated change not applied): as above

BC [17] = test: In vitro cytotoxicity against BC cell line.; conditions: Homo sapiens
[18] = biological target: Bifunctional dihydrofolate reductase-thymidylate synthase (Plasmodium falciparum K1, UniProt P13922, A16V/S108T); test: Binding affinity towards mutant dihydrofolate reductase (A16V+S108T DHFR) of Plasmodium falciparum.
Chain of Bifunctional dihydrofolate reductase-thymidylate synthase (Plasmodium falciparum K1, UniProt P13922, A16V/S108T) (P13922 whole entry, looked up, stated change not applied): as above

[19] = test system: Bifunctional dihydrofolate reductase-thymidylate synthase (Plasmodium falciparum K1), P13922 [UNDEFINED MUTATION]; test: Ratio of binding affinity for mutant (A16V+S108T) to that of wild type dihydrofolate reductase; in short: as §2

SMILES: Nc1nc(N)c(-c2cccc(Cl)c2)c(CCCO)n1
- Safety ratio (KB [1]): 9.2
- Safety ratio (BC [2]): 13.6
- IC50 (Vero [3]): 22.3 µM
- IC50 (KB [4]): 10.1 µM
- Ratio [5]: 6.1
- Safety ratio (KB [6]): 5.3
- Safety ratio (Vero [7]): 3.6
- Safety ratio (Vero [8]): 20.3
- Safety ratio (BC [9]): 7.9
- Ratio [10]: 3.2
- Ratio [11]: 0.25
- Safety ratio (Vero [12]): 11.7
- Safety ratio (KB [13]): 1.6
- Ki [14]: 0.029 µM
- Ki [15]: 0.0023 µM
- Ki [16]: 0.057 µM
- IC50 (BC [17]): 15 µM

SMILES: NC1=NC(c2cccc(OCc3ccccc3)c2)N(c2ccc(Cl)cc2)C(N)=N1 (stereo not given)
- Ki [18]: 0.0062 µM
- Ratio [5]: 911
- Ratio [19]: 8.9
- Ratio [10]: 1100
- Ratio [11]: 315
- Ki [14]: 0.771 µM
- Ki [15]: 0.22 µM
- Ki [16]: 0.638 µM

SMILES: NC1=NC(c2cccc(OCc3ccccc3)c2)N(c2cccc(Cl)c2)C(N)=N1 (stereo not given)
- Safety ratio (KB [1]): 2
- Safety ratio (BC [2]): 5.5
- IC50 (Vero [3]): > 50 µM
- Ki [18]: 0.0032 µM
- IC50 (KB [4]): 8 µM
- Ratio [5]: 3.3
- Safety ratio (KB [6]): 1.1
- Safety ratio (Vero [7]): >6.1
- Safety ratio (Vero [8]): >12.5
- Safety ratio (BC [9]): 2.9
- Ratio [19]: 1.4
- Ratio [10]: 1.6
- Ratio [11]: 1.4
- Safety ratio (Vero [12]): >6.7
- Safety ratio (KB [13]): 1
- Ki [14]: 0.0036 µM
- Ki [15]: 0.0032 µM
- Ki [16]: 0.0077 µM
- IC50 (BC [17]): 22 µM

SMILES: NC1=NC(c2cccc(Oc3ccccc3)c2)N(c2ccc(Cl)cc2)C(N)=N1 (stereo not given)
- Ki [18]: 0.0027 µM
- Ratio [5]: 478
- Ratio [19]: 5.4
- Ratio [10]: 264
- Ratio [11]: 47.1
- Ki [14]: 0.132 µM
- Ki [15]: 0.0236 µM
- Ki [16]: 0.239 µM

SMILES: Nc1nc(N)c(-c2ccccc2)c(CCCOC(=O)c2ccccc2)n1
- Ratio [5]: 4.1
- Ratio [10]: 0.8
- Ratio [11]: 0.2
- Ki [14]: 0.0027 µM
- Ki [15]: 0.0007 µM
- Ki [16]: 0.014 µM

SMILES: CCCOc1ccc(C2N=C(N)N=C(N)N2c2cccc(Cl)c2)cc1 (stereo not given)
- Safety ratio (KB [1]): 24
- Safety ratio (BC [2]): 120
- IC50 (Vero [3]): > 50 µM
- Ki [18]: 0.0093 µM
- IC50 (KB [4]): 6 µM
- Safety ratio (KB [6]): 2.1
- Safety ratio (Vero [7]): >17.2
- Safety ratio (Vero [8]): >200
- Safety ratio (BC [9]): 10.3
- Safety ratio (Vero [12]): >17.2
- Safety ratio (KB [13]): 2.1
- Ki [14]: 0.0005 µM
- Ki [15]: 0.0021 µM
- Ki [16]: 0.0027 µM
- IC50 (BC [17]): 30 µM

SMILES: CC(=O)OCCCc1nc(N)nc(N)c1-c1ccccc1
- Ratio [5]: 22.3
- Ratio [10]: 1.7
- Ratio [11]: 0.5
- Ki [14]: 0.018 µM
- Ki [15]: 0.005 µM
- Ki [16]: 0.237 µM

SMILES: CCc1nc(N)nc(N)c1-c1ccccc1
- Ki [14]: 0.025 µM
- Ki [15]: 0.003 µM
- Ki [16]: 0.032 µM

SMILES: CC(C)C1(C)N=C(N)N=C(N)N1c1ccc(Cl)cc1 (stereo not given)
- Ki [18]: 44.8 µM
- Ratio [5]: > 274
- Ratio [19]: 1230
- Ratio [10]: 127
- Ratio [11]: 37.5
- Ki [14]: 4.62 µM
- Ki [15]: 1.37 µM
- Ki [16]: > 10 µM

SMILES: CCCC1(C)N=C(N)N=C(N)N1c1ccc(Cl)cc1 (stereo not given)
- Ki [18]: 9.23 µM
- Ratio [5]: 1270
- Ratio [19]: 2640
- Ratio [10]: 1040
- Ratio [11]: 160
- Ki [14]: 3.65 µM
- Ki [15]: 0.56 µM
- Ki [16]: 4.43 µM

SMILES: NC1=NC(c2ccccc2)N(c2ccc(Cl)cc2)C(N)=N1 (stereo not given)
- Ki [14]: 1.87 µM
- Ki [15]: 0.196 µM
- Ki [16]: 2.44 µM

SMILES: CC(=O)OCCCc1nc(N)nc(N)c1-c1cccc(Cl)c1
- Safety ratio (KB [1]): 10.6
- Safety ratio (BC [2]): 6.3
- IC50 (Vero [3]): 50 µM
- IC50 (KB [4]): 17 µM
- Ratio [5]: 10.1
- Safety ratio (KB [6]): 9.4
- Safety ratio (Vero [7]): 9.4
- Safety ratio (Vero [8]): 31.3
- Safety ratio (BC [9]): 5.6
- Ratio [10]: 1
- Ratio [11]: 0.6
- Safety ratio (Vero [12]): 27.8
- Safety ratio (KB [13]): 3.2
- Ki [14]: 0.0032 µM
- Ki [15]: 0.0018 µM
- Ki [16]: 0.0314 µM
- IC50 (BC [17]): 10 µM

SMILES: CC1(C)N=C(N)N=C(N)N1c1cccc(Cl)c1
- IC50 (Vero [3]): 49 µM
- IC50 (KB [4]): 4 µM
- IC50 (BC [17]): 8.9 µM

SMILES: NC1=NC(c2cccc(Oc3cccc(C(F)(F)F)c3)c2)N(c2cccc(Cl)c2)C(N)=N1 (stereo not given)
- Safety ratio (KB [1]): 1.9
- Safety ratio (BC [2]): 2
- IC50 (Vero [3]): 30 µM
- Ki [18]: 0.0065 µM
- IC50 (KB [4]): 6 µM
- Ratio [5]: 1.8
- Safety ratio (KB [6]): 1.8
- Safety ratio (Vero [7]): 9.4
- Safety ratio (Vero [8]): 9.4
- Safety ratio (BC [9]): 1.9
- Ratio [19]: 2.4
- Ratio [10]: 0.2
- Ratio [11]: 0.7
- Safety ratio (Vero [12]): 8.8
- Safety ratio (KB [13]): 1.9
- Ki [14]: 0.0006 µM
- Ki [15]: 0.002 µM
- Ki [16]: 0.0048 µM
- IC50 (BC [17]): 6.4 µM

SMILES: NC1=NC(c2ccc(Oc3ccccc3)cc2)N(c2ccc(Cl)cc2)C(N)=N1 (stereo not given)
- Safety ratio (KB [1]): 58.3
- Safety ratio (BC [2]): 71.7
- IC50 (Vero [3]): > 50 µM
- Ki [18]: 0.0038 µM
- IC50 (KB [4]): 7 µM
- Ratio [5]: 555
- Safety ratio (KB [6]): 1.5
- Safety ratio (Vero [7]): >7.2
- Safety ratio (Vero [8]): >417
- Safety ratio (BC [9]): 1.8
- Ratio [19]: 9.5
- Ratio [10]: 363
- Ratio [11]: 73.1
- Safety ratio (Vero [12]): >10.4
- Safety ratio (KB [13]): 1
- Ki [14]: 0.145 µM
- Ki [15]: 0.0293 µM
- Ki [16]: 0.222 µM
- IC50 (BC [17]): 8.6 µM

SMILES: Nc1nc(N)c(-c2cccc(Cl)c2)c(CCCOC(=O)OCc2ccccc2)n1
- Safety ratio (KB [1]): 0.8
- Safety ratio (BC [2]): 1.9
- IC50 (Vero [3]): 5.2 µM
- IC50 (KB [4]): 1.6 µM
- Ratio [5]: 3
- Safety ratio (KB [6]): 0.8
- Safety ratio (Vero [7]): 0.9
- Safety ratio (Vero [8]): 2.7
- Safety ratio (BC [9]): 1.9
- Ratio [10]: 0.7
- Ratio [11]: 0.9
- Safety ratio (Vero [12]): 2.7
- Safety ratio (KB [13]): 0.3
- Ki [14]: 0.0008 µM
- Ki [15]: 0.0011 µM
- Ki [16]: 0.0036 µM
- IC50 (BC [17]): 3.6 µM

SMILES: Nc1nc(N)c(-c2ccccc2)c(CCCO)n1
- Ratio [5]: 6.5
- Ratio [10]: 1.4
- Ratio [11]: 0.7
- Ki [14]: 0.121 µM
- Ki [15]: 0.0585 µM
- Ki [16]: 0.549 µM

SMILES: Nc1nc(N)c(-c2cccc(Cl)c2)c(CCCOC(=O)c2ccccc2)n1
- Safety ratio (KB [1]): 4
- Safety ratio (BC [2]): 4.5
- IC50 (Vero [3]): 61 µM
- IC50 (KB [4]): 8.4 µM
- Ratio [5]: 2.4
- Safety ratio (KB [6]): 4.4
- Safety ratio (Vero [7]): 8.1
- Safety ratio (Vero [8]): 29
- Safety ratio (BC [9]): 5
- Ratio [10]: 0.5
- Ratio [11]: 0.5
- Safety ratio (Vero [12]): 32.1
- Safety ratio (KB [13]): 1.1
- Ki [14]: 0.0008 µM
- Ki [15]: 0.0008 µM
- Ki [16]: 0.0036 µM
- IC50 (BC [17]): 9.5 µM

SMILES: CCCCCCC1(C)N=C(N)N=C(N)N1c1ccc(Cl)cc1 (stereo not given)
- Ki [18]: 0.955 µM
- Ratio [5]: 115
- Ratio [19]: 1590
- Ratio [10]: 69.6
- Ratio [11]: 18.8
- Ki [14]: 0.0418 µM
- Ki [15]: 0.0113 µM
- Ki [16]: 0.0692 µM

SMILES: CC(C)C1(C)N=C(N)N=C(N)N1c1cccc(Cl)c1 (stereo not given)
- Ki [18]: 2.18 µM
- Ratio [5]: 18.1
- Ratio [19]: 85
- Ratio [10]: 8.4
- Ratio [11]: 7.7
- Ki [14]: 0.213 µM
- Ki [15]: 0.196 µM
- Ki [16]: 0.472 µM
